Screening data: PubChem BioAssay, several laboratories
Compounds with a hit are over-represented: about 3.5% of the library has one in this group of screens.
FLuc inh counter = inhibits firefly luciferase, flagging false hits in luciferase inhibition screens. P08659. ATPLite firefly luciferase biochemical luminescence, 10 min. inhibition, % at 10 µM. actives 1.5% (n = 200,000);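 active = inhibition above about 50% when tested at 10 µM, limit read from the data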
Target sequence (P08659 whole entry, looked up): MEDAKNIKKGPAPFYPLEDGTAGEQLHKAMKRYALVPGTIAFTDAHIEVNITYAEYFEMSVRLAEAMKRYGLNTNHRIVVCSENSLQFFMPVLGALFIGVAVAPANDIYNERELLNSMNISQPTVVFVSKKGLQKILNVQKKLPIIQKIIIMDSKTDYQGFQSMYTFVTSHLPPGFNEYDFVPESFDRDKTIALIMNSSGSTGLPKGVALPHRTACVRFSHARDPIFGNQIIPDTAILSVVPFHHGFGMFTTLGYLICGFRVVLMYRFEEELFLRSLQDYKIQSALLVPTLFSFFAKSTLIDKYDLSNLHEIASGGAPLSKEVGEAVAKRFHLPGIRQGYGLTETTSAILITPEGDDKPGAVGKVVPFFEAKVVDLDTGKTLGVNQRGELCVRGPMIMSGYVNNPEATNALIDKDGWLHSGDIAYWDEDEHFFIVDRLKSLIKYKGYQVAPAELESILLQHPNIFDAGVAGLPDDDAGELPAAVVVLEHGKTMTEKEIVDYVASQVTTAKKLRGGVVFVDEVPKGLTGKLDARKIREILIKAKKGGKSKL
Pf gametocyte = inhibitors of late stage P. falciparum gametocyte viability. actives 0.065% (n = 150,000). inhibition, % at 10.9 µM. AID 743093. P. falciparum stage V gametocytes, ATP luminescence, 24 h;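 active = inhibition above the mean plus 3 SD of compounds within the control limits, set per campaign, cut at about 38% in these data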
APP 5'UTR act = APP 5'UTR luciferase reporter activation; SH-SY5Y APP 5'UTR luciferase reporter, luminescence; zero percent = DMSO vehicle wells; AID 1276; actives 1% (n = 190,000); activation, % at 2 µM;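 active = activation above a set limit, based on mean plus 3 SD of controls, cut at about 140% in these data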
FLuc stim CS = affects firefly luciferase, flagging false hits in luciferase stimulation screens | P08659 | ATPlite luciferase biochemical, luminescence, 10 min; 0 = ATP-free wells, 1 = DMSO control | activation factor at 10 µM | 200,000 tested, under 10 active | AID 1027;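 active = luciferase activation factor, scaled between plate controls, of at least 2 with compound at 10 µM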
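System: Luciferase/luciferin detection reagent, cell-free biochemical luciferase assay | Medium: PBS buffer for ATP | Dosing: Test compounds dosed from 2 mM stocks in 100% DMSO | Timing: 10 min at ambient temperature | Signal: Luminescence measurement of luciferase light output | Evaluation: Luciferase activation, seen as luminescence increase over controls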
STAT1 activator = activators of IFN-gamma induced STAT1 signaling | NIH 3T3 STAT1-luciferase reporter, luminescence; 100% = IFN-gamma alone, no compound | AID 932 | activation (% of control), % at 5.5 µM | actives 2.6% (n = 200,000);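 active = activation above the screen-wide mean activation plus 3 SD, cut at about 130% in these data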
NF-kB neuron act = compounds increasing NF-kB expression in human neuronal cells; NF-kB reporter expression; stronger effect = higher value; fold change at 12.5 µM; actives 1.6% (n = 190,000); in the data active = fold change above about 3.3
Hits are given with their value; - = inactive; . = not tested or not shown.

SMILES	FLuc inh counter	Pf gametocyte	APP 5'UTR act	FLuc stim CS	STAT1 activator	NF-kB neuron act
COCC1CCN(Cc2cn(C)nc2-c2cccc(Cl)c2)C1 (configuration not stated)	-	-	-	-	-	-
Fc1ccc(-c2nc(-c3cccs3)no2)cc1	.	-	.	.	.	.
CCOC(=O)C1=NNC2C(=O)N(Cc3ccccc3)C(=O)C12 (configuration not stated)	.	-	.	.	.	.
Cc1ccc(C(=O)Cn2nnc3ccccc32)cc1C	-	.	-	-	143.2	4.13
CN=c1scc(-c2ccccc2Br)n1/N=C/c1ccc[nH]1	54	.	174	-	-	-
CCOC(=O)c1cccc(NC(=O)c2ccc(N(C)C)cc2)c1	60	-	-	-	-	-
Cc1cccc(C(=O)N(Cc2nc3ccccc3c(=O)[nH]2)C2CCCCC2)c1	-	-	-	-	-	-
CCC(C)(C)C1CCC(=NNC(=O)c2ccoc2C)CC1 (configuration not stated)	-	.	144	-	-	-
O=C(COc1ccc(F)cc1Br)NCc1ccccn1	-	-	-	-	-	-
O=C(NCCC1=CCCCC1)c1ccc(CN2CCOCC2)cc1	-	-	-	-	134	-
O=C(N/N=C/c1ccccn1)c1cc(-c2ccc3ccccc3c2)n[nH]1	-	-	-	-	148	-
Cc1cc(N/N=C/c2ccccc2O)nc(N2CCOCC2)n1	.	-	.	.	.	.
O=C(N/N=C/c1c[nH]c2ccccc12)c1cc(-c2ccccc2)n[nH]1	-	-	-	-	-	-
Cc1nccn1CC(=O)c1ccc(O)c(O)c1	.	-	.	.	.	.
CCOc1cccc2cc(-c3csc(NC(=O)CCC(=O)NCCN4CCCCC4C)n3)c(=O)oc12 (configuration not stated)	-	-	178	-	145	6.8
Cc1nnsc1-c1nnc(SCC(=O)c2ccc(F)cc2)n1C1CC1	.	-	.	.	.	.
Cc1nn(C)c(C)c1/C=C/C(=O)c1ccccc1	-	.	-	-	-	-
COCCNC(=O)/C(C#N)=C/c1cc(C)n(C2CCCCC2)c1C	72	-	144	-	134	-
CCOc1ccc(NS(=O)(=O)c2cc(NC(=O)CCS(=O)(=O)c3ccc(C)cc3)ccc2OC)cc1	-	-	-	-	-	-
CCC(C)Sc1ccc([C@@H]2[C@@H]3C(=O)N(CC)C(=O)[C@@H]3[C@]3(C(=O)OC)CCCCN23)cc1OC (some centres not stated)	.	-	.	.	.	.
O=C(Cc1cccs1)NCc1ccc(Cl)cc1Cl	.	-	.	.	.	.
CC(C)=NN/C(N)=N/C(=S)Nc1ccc(C)cc1	54	.	-	-	-	-
CCOC(=O)N1CCN(c2ccc(O)cc2)CC1	-	-	-	-	-	3.5
CN(C)N1C(=O)CC(C)(c2ccc([N+](=O)[O-])cc2)C1=O (configuration not stated)	.	-	.	.	.	.
Cc1ccc(-c2cn(-c3ccccc3)c(SCC(=O)NC3CCS(=O)(=O)C3)n2)cc1C (configuration not stated)	-	-	-	-	136	-
SMILES	FLuc inh counter	Pf gametocyte	APP 5'UTR act	FLuc stim CS	STAT1 activator	NF-kB neuron act
COCCCNc1ncnc2nc[nH]c12	-	.	-	-	-	-
CC1=NN(C(N)=S)C(=O)C1N=Nc1ccccc1C (configuration not stated)	-	.	-	-	-	-
O=C1c2ccccc2-c2nnc(-c3ccc(O)cc3)cc21	90	-	-	-	-	-
O=C(Cn1nnc2ccccc21)c1ccc(Br)cc1	.	-	.	.	.	.
Cc1cc(SCCOc2ccccc2)nc(N)n1	-	.	-	-	129	-
CC1(C(=O)N2CCC(CC3CC(c4cccc(Br)c4)=NO3)(C(=O)NCC3CCCCC3)CC2)CC1 (configuration not stated)	.	-	.	.	.	.
Cc1cc(C2=NNC(=NC3CC3)SC2)c(C)n1-c1ccccc1	96.8	.	-	-	-	-
COCCn1c(C)cc(C2=NNC(=Nc3ccc(Cl)cc3Cl)SC2)c1C	-	-	-	-	-	-
Cc1ccc(/C(N)=N/OC(=O)Cc2ccccc2)cc1	-	-	-	-	133	-
Nc1nc(Br)c2c(F)cccc2c1-c1ccccc1	-	.	-	-	-	-
O=C(NC12CC3CC(CC(C3)C1)C2)c1ccc(-c2ccccc2Cl)o1	-	.	182	-	171	-
CCOC(=O)c1c(NC(=O)CN2C(=O)CN(C)C2=O)sc(C)c1C	-	.	-	-	-	-
COc1ccc(C2CC(c3ccccc3)=NN2c2ccc(N)cc2)cc1 (configuration not stated)	-	-	-	-	141	-
CCOc1ccc(NC(=O)c2ccc(NC(=O)COC(=O)Cc3ccc(OC)cc3)cc2)cc1	-	.	-	-	136	-
c1ccc2c(-c3nc(-c4ccncc4)no3)cccc2c1	-	.	-	-	129.1	-
Cc1cc(C)c2nc(NC(=O)c3cc(C)on3)sc2c1	-	.	-	-	-	-
Cc1ccc2[nH]c(=O)c(COC(=O)C3CCCCC3)cc2c1	.	-	.	.	.	.
O=C(CC1C(=O)NCCN1C/C=C/c1ccccc1)NCCCC1CCCC1 (configuration not stated)	-	-	-	-	-	-
N#Cc1c(/N=C/c2ccco2)sc2c1CCCCC2	94	.	-	-	138	-
NC(=O)C1CCN(c2ncnc3c(-c4ccccc4)nsc23)CC1	-	.	-	-	139	-
Cc1sc(NC(=O)Nc2ccccc2)c(C(N)=O)c1C	-	-	-	-	139	-
Cc1cc(NC(=O)c2noc3c2CCCCC3)no1	-	.	-	-	-	-
CCn1c(Cc2ccccc2)nnc1SCc1cccc(C(=O)O)c1	-	-	-	-	-	-
Fc1ccc2c(Cl)c(-c3nnc(-c4cccs4)o3)sc2c1	-	-	146	-	-	-
O=C(N/N=C/C(Br)=C\c1ccccc1)c1ccc2nc[nH]c2c1	-	-	-	-	-	-
SMILES	FLuc inh counter	Pf gametocyte	APP 5'UTR act	FLuc stim CS	STAT1 activator	NF-kB neuron act
CC(=O)Nc1ccc2oc(-c3ccccc3)nc2c1	70	-	-	-	150	7.6
COC(=O)c1[nH]c2ccc(C)cc2c1NC(=O)CCN1CCN(C2CCCCC2)CC1	-	.	-	-	-	-
CCn1c(C)nc2cc(C(=O)N/N=C/c3cccc(O)c3O)ccc21	66	-	-	-	-	-
Cc1cccc(Oc2ncc(-c3ccc(Cl)cc3)cn2)c1	-	-	-	-	-	-
COc1cccc(CNC(=O)CCC2CCCN(C(=O)c3cccc4c(C)c(C)[nH]c34)C2)c1 (configuration not stated)	-	-	-	-	-	-
O=[N+]([O-])c1ccc(-c2ncc(-c3ccc(Br)cc3)o2)cc1	.	-	.	.	.	.
O=C(Nc1ccc2oc(-c3ccccc3)nc2c1)c1ccccc1F	-	-	-	-	146	-
O=C(/C=C/c1ccco1)Nc1ccc2c(c1)OCO2	66	-	-	-	-	4.6
Cc1cccc(N2CCN(C(=O)Cc3ccc(-n4c(=O)[nH]c5ccsc5c4=O)cc3)CC2)c1C	-	-	-	-	-	-
